Active and inactive are the calls of the source. The calls are words filed in the database; no cut-off is given here.
How the values were obtained:
L929 [1] = experiment: Induction of azide reporter generation in mouse L929 cells at 50 uM incubated for 72 hrs by Western blot analysis; type: functional, cell-based
Procedure, shortened: (§1)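 Cells seeded at 4 × 10⁴ per mL (MCF-7, RPMI/5% FBS) or 1 × 10⁴ per mL (L929, DMEM/10% FBS) and fed azido sugar at 37 °C for 72 h. RIPA lysates were cleared, protein-normalised and reacted with 0.5 μM phosphine-PEG3-biotin for 12 h at RT. 20 μg protein run on 8% SDS-PAGE, transferred to PVDF, blocked in BSA/TBST, probed overnight at 4 °C with streptavidin-HRP, ECL detection.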

L929 [2] = experiment: Induction of azide reporter generation in mouse L929 cells at 50 uM incubated for 72 hrs by confocal laser microscopy; type: functional, cell-based
Procedure, shortened: (§2)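 Cells seeded at 4 × 10⁴ per mL (MCF-7) or 1 × 10⁴ per mL (L929) in glass-bottom dishes and kept with azido sugar at 37 °C for 72 h. Washed cells were labelled with 20 μM DBCO-Cy5 for 1 h at 37 °C, formaldehyde-fixed and DAPI-mounted. Confocal imaging; mean fluorescence intensity quantified; mean ± SEM, n = 3.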

MCF7 [3] = experiment: Induction of azide reporter generation in human MCF7 cells at 50 uM incubated for 72 hrs by Western blot analysis; type: functional, cell-based; procedure, shortened: as §1
MCF7 [4] = experiment: Anticancer activity against human MCF7 cells assessed as cell viability at 50 uM by MTT assay relative to control; type: functional; conditions: read-out: Activity
MCF7 [5] = experiment: Induction of azide reporter generation in human MCF7 cells at 50 uM incubated for 72 hrs by confocal laser microscopy; type: functional, cell-based; procedure, shortened: as §2
[6] = Selectivity index, ratio of IC50 for mouse L929 cells to IC50 for human MCF7 cells; type: toxicity; conditions: L929 cells and MCF7 cells, read-out: Ratio IC50
Procedure, shortened: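 MTT assay on MCF-7 (RPMI, 5% FBS) and L929 (DMEM, 10% FBS) at 37 °C, 5% CO2. Some cells were first given 50 μM azido-sugar for 72 h. Cells were seeded at 4 × 10⁴ or 1 × 10⁵ cells/mL for 24 h, then treated with 0.001–10 μM for 72 h. MTT 0.5 mg/mL, 4 h, DMSO, A570; untreated control; triplicate; IC50 from fitted curves; ratio L929/MCF-7.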

MCF7 [7] = experiment: Anticancer activity against Tetra-O-acetyl-azidomannosamine engineered human MCF7 cells incubated for 72 hrs by MTT assay; type: functional, cell-based; conditions: MCF7, 72 h
Procedure, shortened: (§3)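 MCF-7 cells grown in RPMI 1640 with 5% FBS at 37 °C, 5% CO2. Cells were pre-labelled with 50 μM Ac4ManNAz for 72 h, then seeded at 4 × 10⁴ cells per mL. After 24 h they were exposed to prodrug at 0.001–10 μM for 72 h. MTT (0.5 mg mL⁻¹, 4 h) was added, formazan dissolved in DMSO, A570 read. Untreated cells served as control. Triplicates; IC50 from fitted curve; mean ± SEM.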

[8] = Cytotoxicity against Tetra-O-acetyl-azidomannosamine engineered mouse L929 cells incubated for 72 hrs by MTT assay; type: toxicity, cell-based; conditions: L929 cells engineered with Tetra-O-acetyl-azidomannosamine
Procedure, shortened: as §3, with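 “L929 cells” for “MCF-7 cells”, “in DMEM” for “in RPMI 1640”, “with 10%” for “with 5%”, “at 1” for “at 4”, “× 10⁵” for “× 10⁴”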

| SMILES | Activity (L929 [1]) | Activity (L929 [2]) | Activity (MCF7 [3]) | viability at 50 µM (MCF7 [4]) | Activity (MCF7 [5]) | selectivity ratio [6] | IC50 (MCF7 [7]) | IC50 at 72 h [8] |
| --- | --- | --- | --- | --- | --- | --- | --- | --- |
| CC(=O)N[C@H]1[C@H]([C@H](OC(C)=O)[C@@H](CN=[N+]=[N-])OC(C)=O)O[C@@](OC(C)=O)(C(=O)O)C[C@@H]1OC(C)=O | inactive | inactive | Active | 100% | Active | – | – | – |
| O=C(Nc1ccc(N(CCCl)CCCl)cc1)c1ccccc1P(c1ccccc1)c1ccccc1 | – | – | – | – | – | 2 | – | – |
| CC(=O)N[C@H]1[C@H]([C@H](O)[C@H](O)CN=[N+]=[N-])OC(O)(C(=O)O)C[C@@H]1O (single isomer, unassigned) | inactive | inactive | Active | 100% | Active | – | – | – |
| COc1cccc2c1C(=O)c1c(O)c3c(c(O)c1C2=O)C[C@@](O)(C(=O)CO)C[C@@H]3OC1C[C@@H](NC(=O)c2ccccc2P(c2ccccc2)c2ccccc2)[C@@H](O)[C@@H](C)O1 (some centres undefined) | – | – | – | – | – | 2 | 200 nM | 7.7 µM |
| CC(=O)OC[C@H]1OC(OC(C)=O)[C@@H](NC(=O)CN=[N+]=[N-])[C@@H](OC(C)=O)[C@@H]1OC(C)=O (some centres undefined) | Active | Active | Active | 100% | Active | – | – | – |

— ChEMBL document CHEMBL5335786, “Bioorthogonal activation of prodrugs, for the potential treatment of breast cancer, using the Staudinger reaction” (RSC Med Chem, 2023)
